Our source for the Response and Binding constant values is ChEMBL document CHEMBL1130127, “Synthesis, photophysical properties, in vivo photosensitizing efficacy, and human serum albumin binding properties of some novel bacteriochlorins” (J Med Chem, 1997).

Series [1] relates to Mus musculus. Briefly: The compound was tested in vivo for photosensitizing efficacy in DBA/2 Mice transplanted with SMT/F tumors and the activity is expressed as % response (1-5 days) 3 hours post injection at 2.5 mg/kg concentration. Type of series: functional. The procedure, abridged: (§1)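 Female DBA/2 HA-DD mice, 5-7 weeks old. A 1 mm SMT-F tumor piece from a donor was trocar-implanted subcutaneously in the axilla. At about 5 mm tumor diameter, sensitizer in 1% Tween 80/water was given iv; dose was based on extinction coefficient. At 3 or 24 h after injection, restrained mice had the tumor lit with 135 J/cm2 laser light at the in vivo long-wavelength maximum. Tumor response was followed to day 30; six mice/group.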

The subject of series [2] is Mus musculus. Briefly: The compound was tested in vivo for photosensitizing efficacy in DBA/2 Mice transplanted with SMT/F tumors and the activity is expressed as % response (11-15 days) 3 hours post injection at 5.0 mg/kg concentration. Type of series: functional. The procedure, abridged:
as §1

Series [3] deals with Mus musculus. Briefly: The compound was tested in vivo for photosensitizing efficacy in DBA/2 Mice transplanted with SMT/F tumors and the activity is expressed as % response (26-30 days) 3 hours post injection at 5.0 mg/kg concentration; No response. Type of series: functional, organism-based. Also on record: dose 5 mg/kg. The procedure, abridged:
as §1

The target in series [4] is T1, Albumin (Homo sapiens, UniProt P02768). The experiment in a line: Binding affinity against Human serum albumin(Site I). The procedure, abridged: (§2)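 Fluorometric titration: HSA and sensitizer fixed at 1 × 10^-6 mol/L. Site probe varied 4 × 10^-7 to 2 × 10^-6 mol/L: DNSA for site I, read at 472 nm; DP for site II, read at 476 nm; excitation 340 nm. Incubated 4 °C, pH 7.0, 4 h, dark. Bound probe taken from standard curves of free probe (water) and HSA-bound probe (2.5 × 10^-5 mol/L HSA).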

Series [5] has as its system Mus musculus. The experiment in a line: The compound was tested in vivo for photosensitizing efficacy in DBA/2 Mice transplanted with SMT/F tumors and the activity is expressed as % response (26-30 days) 3 hours post injection at 1 mg/kg concentration; No response. Type of series: functional, organism-based. Also on record: dose 1 mg/kg. In short, it runs like this:
as §1

For series [6], the system named is Mus musculus. The experiment in a line: The compound was tested in vivo for photosensitizing efficacy in DBA/2 Mice transplanted with SMT/F tumors and the activity is expressed as % response (11-15 days) 3 hours post injection at 2.5 mg/kg concentration. Type of series: functional. The procedure, abridged: as §1
For series [7], the system named is Mus musculus. Briefly: The compound was tested in vivo for photosensitizing efficacy in DBA/2 Mice transplanted with SMT/F tumors and the activity is expressed as % response (6-10 days) 3 hours post injection at 2.5 mg/kg concentration. Type of series: functional. In short, it runs like this:
as §1

Series [8] deals with Mus musculus. Briefly: The compound was tested in vivo for photosensitizing efficacy in DBA/2 Mice transplanted with SMT/F tumors and the activity is expressed as % response (1-5 days) 3 hours post injection at 2 1 mg/kg concentration; No response. Type of series: functional, organism-based. Further details: dose 1 mg/kg. Particulars: at 1 mg/kg. In short, it runs like this: as §1

In series [9] the test system is Mus musculus. The experiment in a line: The compound was tested in vivo for photosensitizing efficacy in DBA/2 Mice transplanted with SMT/F tumors and the activity is expressed as % response (21-25 days) 3 hours post injection at 1 mg/kg concentration; No response. Type of series: functional, organism-based. Also on record: dose 1 mg/kg. The procedure, abridged:
as §1

The subject of series [10] is Mus musculus. The experiment in a line: The compound was tested in vivo for photosensitizing efficacy in DBA/2 Mice transplanted with SMT/F tumors and the activity is expressed as % response (26-30 days) 3 hours post injection at 2.5 mg/kg concentration. Type of series: functional. In short, it runs like this:
as §1

For series [11], the system named is Mus musculus. The experiment in a line: The compound was tested in vivo for photosensitizing efficacy in DBA/2 Mice transplanted with SMT/F tumors and the activity is expressed as % response (11-15 days) 3 hours post injection at 1 mg/kg concentration; No response. Type of series: functional, organism-based. Further details: dose 1 mg/kg. In short, it runs like this: as §1

Series [12] has as its system Mus musculus. The experiment in a line: The compound was tested in vivo for photosensitizing efficacy in DBA/2 Mice transplanted with SMT/F tumors and the activity is expressed as % response (1-5 days) 3 hours post injection at 5.0 mg/kg concentration. Type of series: functional. In short, it runs like this: as §1
The subject of series [13] is Mus musculus. Briefly: The compound was tested in vivo for photosensitizing efficacy in DBA/2 Mice transplanted with SMT/F tumors and the activity is expressed as % response (6-10 days) 3 hours post injection at 5.0 mg/kg concentration. Type of series: functional. The procedure, abridged:
as §1

In series [14] the test system is Mus musculus. The experiment in a line: The compound was tested in vivo for photosensitizing efficacy in DBA/2 Mice transplanted with SMT/F tumors and the activity is expressed as % response (16-20 days) 3 hours post injection at 5.0 mg/kg concentration. Type of series: functional. The procedure, abridged: as §1
The test system of series [15] is Mus musculus. The experiment in a line: The compound was tested in vivo for photosensitizing efficacy in DBA/2 Mice transplanted with SMT/F tumors and the activity is expressed as % response (16-20 days) 3 hours post injection at 1 mg/kg concentration; No response. Type of series: functional, organism-based. Further details: dose 1 mg/kg. The procedure, abridged: as §1

In series [16] the target is T1, Albumin. The experiment in a line: Binding affinity against Human serum albumin(Site II). In short, it runs like this: as §2
Series [17] concerns Mus musculus. The experiment in a line: The compound was tested in vivo for photosensitizing efficacy in DBA/2 Mice transplanted with SMT/F tumors and the activity is expressed as % response (16-20 days) 3 hours post injection at 2.5 mg/kg concentration. Type of series: functional. The procedure, abridged:
as §1

For series [18], the system named is Mus musculus. Briefly: The compound was tested in vivo for photosensitizing efficacy in DBA/2 Mice transplanted with SMT/F tumors and the activity is expressed as % response (21-25 days) 3 hours post injection at 5.0 mg/kg concentration; No response. Type of series: functional, organism-based. Further details: dose 5 mg/kg. In short, it runs like this:
as §1

In series [19] the test system is Mus musculus. Briefly: The compound was tested in vivo for photosensitizing efficacy in DBA/2 Mice transplanted with SMT/F tumors and the activity is expressed as % response (6-10 days) 3 hours post injection at 1 mg/kg concentration; No response. Type of series: functional, organism-based. Also on record: dose 1 mg/kg. In short, it runs like this:
as §1

Series [20] deals with Mus musculus. Briefly: The compound was tested in vivo for photosensitizing efficacy in DBA/2 Mice transplanted with SMT/F tumors and the activity is expressed as % response (21-25 days) 3 hours post injection at 2.5 mg/kg concentration. Type of series: functional. The procedure, abridged: as §1

Activity calls are given as the source filed them. No cut-off for these calls is given here.

T1 sequence (P02768 whole entry): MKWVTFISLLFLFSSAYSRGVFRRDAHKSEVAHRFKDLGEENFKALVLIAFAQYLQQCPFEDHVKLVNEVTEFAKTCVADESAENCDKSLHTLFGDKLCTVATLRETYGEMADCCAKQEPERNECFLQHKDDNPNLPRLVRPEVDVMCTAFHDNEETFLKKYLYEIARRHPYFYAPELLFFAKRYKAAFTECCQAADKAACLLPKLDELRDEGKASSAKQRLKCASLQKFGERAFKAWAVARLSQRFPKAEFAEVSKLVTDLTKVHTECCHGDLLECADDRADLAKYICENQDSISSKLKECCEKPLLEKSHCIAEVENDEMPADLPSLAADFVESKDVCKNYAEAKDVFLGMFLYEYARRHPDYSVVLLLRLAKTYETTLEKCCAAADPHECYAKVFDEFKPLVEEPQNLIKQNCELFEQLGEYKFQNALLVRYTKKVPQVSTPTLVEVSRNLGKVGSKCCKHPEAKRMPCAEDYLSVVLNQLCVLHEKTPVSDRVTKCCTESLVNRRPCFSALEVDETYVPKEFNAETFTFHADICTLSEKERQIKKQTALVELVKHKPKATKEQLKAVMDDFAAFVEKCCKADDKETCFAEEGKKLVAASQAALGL

In the case of `CCc1c(C)c2[nH]c1cc1[nH]c(cc3nc4c(c5nc(c2C=O)[C@@H](C)[C@@H]5CCC(=O)OC)CCC4=C3C)C(=O)C1(C)CC` (stereo not given in full), the Response stood at 100% in [1]; 60% in [2]; 80% in [6]; 100% in series [7]; 20% in [10]; 100% in [12]. For the same compound, the Response in series [13] stood at 60%; in [14] it was 0%; in [17], 60%; in series [20], 60%. Further, the Response entry in series [3], in [5], in series [8], in series [9], in series [11] and in [15] was “inactive” throughout. Besides, the Response entry in series [18] and in series [19] was “inactive” in each case. Moreover, the Binding constant in series [4] and in [16] was 500000 l M-1 each time.
